{"source": "ChEMBL document CHEMBL1806372", "about": "“Cytotoxic ring A-modified steroid analogues derived from Grundmann's ketone” (Eur J Med Chem, 2011)", "key": {"[1]": {"experiment": "Antifungal activity against Hyphopichia burtonii assessed as zone of inhibition at 5 uL and 28 degC after 36 hrs by disk diffusion method", "assay_type": "functional", "in_short": "(§1)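 Agar disc diffusion with the test compound applied as a 1% (w/v) DMSO solution. Yeasts were grown on AC agar and Aspergillus niger on potato dextrose broth agar, each strain spread evenly. Plates were covered and kept 36 h at 28 °C, and the inhibition zone diameter was read in mm. Clotrimazole served as reference.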"}, "[2]": {"test_system": "Nakaseomyces glabratus", "experiment": "Antifungal activity against Candida glabrata assessed as zone of inhibition at 5 uL and 28 degC after 36 hrs by disk diffusion method", "assay_type": "functional", "in_short": "as §1"}, "[3]": {"test_system": "Burkholderia gladioli", "experiment": "Antibacterial activity against Pseudomonas antimicrobica assessed as zone of inhibition at 5 uL and 32 degC after 36 hrs by disk diffusion method", "assay_type": "functional", "in_short": "(§2)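 Disc diffusion on AC agar, each strain spread evenly over the medium; test compounds given as 1% (w/v) DMSO solutions. Plates covered and incubated 36 h at 32 °C, then the diameter of the zone of inhibited growth measured in mm. Tetracycline served as antibacterial reference.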"}, "[4]": {"test_system": "Yarrowia lipolytica", "experiment": "Antifungal activity against Yarrowia lipolytica assessed as zone of inhibition at 5 uL and 28 degC after 36 hrs by disk diffusion method", "assay_type": "functional", "in_short": "as §1"}, "[5]": {"test_system": "Streptococcus entericus", "experiment": "Antibacterial activity against Streptococcus entericus assessed as zone of inhibition at 5 uL and 32 degC after 36 hrs by disk diffusion method", "assay_type": "functional", "in_short": "as §2"}, "[6]": {"test_system": "HL-60", "experiment": "Cytotoxicity against human HL60 cells after 24 hrs by MTT assay", "assay_type": "functional, cell-based", "conditions": "HL-60, 24 h", "in_short": "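HL-60 cells kept in RPMI 1640 with 10% FBS, no antibiotics, 37 °C, humidified 5% CO2. Cells (9 × 10^5 cells/mL) exposed to compound in 96-well plates for 24 h at 37 °C. MTT in PBS (5 mg/mL) added for 2 h, then DMSO, shaken 1 h and read photometrically. IC50 determined; cisplatin reference.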"}, "[7]": {"test_system": "Staphylococcus equorum", "experiment": "Antibacterial activity against Staphylococcus equorum assessed as zone of inhibition at 5 uL and 32 degC after 36 hrs at by disk diffusion method", "assay_type": "functional", "in_short": "as §2"}, "[8]": {"test_system": "Aspergillus niger", "experiment": "Antifungal activity against Aspergillus niger assessed as zone of inhibition at 5 uL and 28 degC after 36 hrs by disk diffusion method", "assay_type": "functional", "in_short": "as §1"}, "[9]": {"test_system": "Escherichia coli", "experiment": "Antibacterial activity against Escherichia coli assessed as zone of inhibition at 5 uL and 32 degC after 36 hrs by disk diffusion method", "assay_type": "functional", "in_short": "as §2"}}, "note": "Calls of active or inactive are those of the source. No cut-off for these calls is given here."}
{"smiles": "CC(C)CCC[C@@H](C)[C@H]1CC[C@H]2C3=CCn4c(=O)n(C)c(=O)n4[C@@H]3CC[C@]12C", "values": [{"measurement": "diameter of the inhibition zone (DIZ)", "setting": "[1]", "value": "inactive"}, {"measurement": "diameter of the inhibition zone (DIZ)", "setting": "[2]", "value": "inactive"}, {"measurement": "diameter of the inhibition zone (DIZ)", "setting": "[3]", "value": "inactive"}, {"measurement": "diameter of the inhibition zone (DIZ)", "setting": "[4]", "value": "inactive"}, {"measurement": "diameter of the inhibition zone (DIZ)", "setting": "[5]", "value": "inactive"}, {"measurement": "IC50", "setting": "[6]", "value": 13, "unit": "µM"}, {"measurement": "diameter of the inhibition zone (DIZ)", "setting": "[7]", "value": 10, "unit": "mm"}, {"measurement": "diameter of the inhibition zone (DIZ)", "setting": "[8]", "value": "inactive"}, {"measurement": "diameter of the inhibition zone (DIZ)", "setting": "[9]", "value": "inactive"}]}
